We go through 13 compounds from PMC4437465 (Molecular microbiology, 2014).

Like-named read-outs stand apart in the source and are kept apart here.

Assay [1] concerns the target T1, EUR_01830 (Agathobacter rectalis, UniProt A0ABF7PGY2).
T1 sequence (A0ABF7PGY2 24-422): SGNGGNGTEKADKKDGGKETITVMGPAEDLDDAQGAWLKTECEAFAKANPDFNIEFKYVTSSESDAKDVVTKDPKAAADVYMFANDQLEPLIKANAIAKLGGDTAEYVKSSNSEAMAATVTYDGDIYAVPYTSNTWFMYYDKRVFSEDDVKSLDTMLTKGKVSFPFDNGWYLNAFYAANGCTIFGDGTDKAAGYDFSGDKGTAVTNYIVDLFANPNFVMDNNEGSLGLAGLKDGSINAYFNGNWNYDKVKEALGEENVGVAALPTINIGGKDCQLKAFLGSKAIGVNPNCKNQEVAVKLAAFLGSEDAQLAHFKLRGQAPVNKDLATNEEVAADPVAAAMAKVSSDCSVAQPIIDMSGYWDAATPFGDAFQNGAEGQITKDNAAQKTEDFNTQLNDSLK
Description: isothermal titration calorimetry. It counts as binding. Conditions: 20 mM HEPES, 100 mM NaCl pH 7.0, 25 °C; isotherm not fitted.

Assay [2] concerns the target T1, EUR_01830. Nature of the assay: isothermal titration calorimetry. As to conditions: 20 mM HEPES, 100 mM NaCl pH 7.0, 25 °C. Type of assay: binding. On the technique in general: ITC needs no label: the signal is the heat of the interaction.
Assay [3] concerns the target T2, EUR_01240 (Agathobacter rectalis, UniProt D6E1S8).
T2 sequence (D6E1S8 23-427): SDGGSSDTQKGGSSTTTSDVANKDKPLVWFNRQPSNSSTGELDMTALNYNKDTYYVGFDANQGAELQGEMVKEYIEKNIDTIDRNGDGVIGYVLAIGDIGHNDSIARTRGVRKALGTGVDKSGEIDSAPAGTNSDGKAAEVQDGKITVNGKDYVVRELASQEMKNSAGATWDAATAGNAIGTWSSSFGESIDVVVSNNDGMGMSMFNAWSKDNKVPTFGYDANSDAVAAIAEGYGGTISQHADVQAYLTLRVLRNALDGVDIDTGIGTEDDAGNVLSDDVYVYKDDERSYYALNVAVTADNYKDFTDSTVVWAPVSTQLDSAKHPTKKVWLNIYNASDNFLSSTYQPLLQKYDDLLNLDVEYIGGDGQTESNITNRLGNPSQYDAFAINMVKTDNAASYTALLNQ
Nature of the assay: isothermal titration calorimetry. It counts as binding. As to conditions: read-out: EUR_01240 / Kd; 20 mM HEPES, 100 mM NaCl pH 7.0, 25 °C. The gist of the method:
(§1)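 Runs used a low-volume NanoITC at 25 °C. Protein (30–150 μM) was dialysed against 20 mM HEPES, 100 mM NaCl pH 7.0 and loaded in the sample cell, with water in the reference cell. Oligosaccharides (0.5–5 mM) were prepared in dialysis buffer and delivered as a small first injection plus 27 further injections. Stirring was at 350 rpm. Heat of reaction was recorded and fitted for Kd.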

The target in assay [4] is T3, EUR_21100 (Agathobacter rectalis, UniProt A0ABF7PGZ5).
T3 sequence (A0ABF7PGZ5 45-1329): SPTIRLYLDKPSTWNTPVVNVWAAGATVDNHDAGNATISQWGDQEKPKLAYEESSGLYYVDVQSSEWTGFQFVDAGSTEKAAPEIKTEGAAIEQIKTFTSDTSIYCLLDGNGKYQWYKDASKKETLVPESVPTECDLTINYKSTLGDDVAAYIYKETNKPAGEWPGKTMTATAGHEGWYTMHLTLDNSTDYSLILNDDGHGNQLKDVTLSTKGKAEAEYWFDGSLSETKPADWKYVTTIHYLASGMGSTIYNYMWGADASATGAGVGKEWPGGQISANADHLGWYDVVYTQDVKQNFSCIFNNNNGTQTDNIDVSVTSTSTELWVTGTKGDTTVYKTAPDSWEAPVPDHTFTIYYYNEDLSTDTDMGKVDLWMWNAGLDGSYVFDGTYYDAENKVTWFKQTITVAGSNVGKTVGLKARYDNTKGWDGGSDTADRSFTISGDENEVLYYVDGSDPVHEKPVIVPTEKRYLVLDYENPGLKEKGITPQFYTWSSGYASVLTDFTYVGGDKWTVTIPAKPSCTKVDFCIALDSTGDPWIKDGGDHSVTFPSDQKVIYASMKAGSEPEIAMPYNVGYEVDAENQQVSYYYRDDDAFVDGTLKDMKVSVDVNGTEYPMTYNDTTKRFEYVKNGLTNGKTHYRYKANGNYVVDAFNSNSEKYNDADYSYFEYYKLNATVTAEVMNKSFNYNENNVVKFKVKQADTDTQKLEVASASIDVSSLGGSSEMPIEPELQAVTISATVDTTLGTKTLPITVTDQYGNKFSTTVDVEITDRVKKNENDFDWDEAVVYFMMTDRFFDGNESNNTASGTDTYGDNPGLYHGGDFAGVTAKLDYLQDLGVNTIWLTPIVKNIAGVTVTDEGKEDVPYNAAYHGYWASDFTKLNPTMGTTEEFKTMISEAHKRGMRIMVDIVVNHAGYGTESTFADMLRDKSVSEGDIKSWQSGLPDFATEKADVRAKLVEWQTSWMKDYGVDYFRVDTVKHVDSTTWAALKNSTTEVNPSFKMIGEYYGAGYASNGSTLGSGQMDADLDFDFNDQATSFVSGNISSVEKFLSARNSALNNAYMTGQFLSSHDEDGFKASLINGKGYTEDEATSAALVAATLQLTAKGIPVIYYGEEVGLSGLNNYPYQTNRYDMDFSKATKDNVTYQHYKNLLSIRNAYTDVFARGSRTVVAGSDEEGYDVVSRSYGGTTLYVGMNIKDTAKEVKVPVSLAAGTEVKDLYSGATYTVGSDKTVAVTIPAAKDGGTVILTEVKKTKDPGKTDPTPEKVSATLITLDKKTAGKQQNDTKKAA
Nature of the assay: thin layer chromatography of products. It counts as biochemical. Conditions: 25 mM HEPES pH 6.5, 150 mM NaCl, 37 °C.

Assay [5] has as its target EUR_31480. Nature of the assay: isothermal titration calorimetry. Conditions: read-out: EUR_31480 / Kd; 20 mM HEPES, 100 mM NaCl pH 7.0, 25 °C. Type of assay: binding, Agathobacter rectalis. A digest of the protocol: as §1
Assay [6] deals with T1, EUR_01830. Nature of the assay: isothermal titration calorimetry. Type of assay: binding. Conditions: read-out: EUR_01830 / Kd; 20 mM HEPES, 100 mM NaCl pH 7.0, 25 °C.
Assay [7] deals with T4, EUR_21010 (Agathobacter rectalis, UniProt C4ZGN9).
T4 sequence (C4ZGN9 26-464): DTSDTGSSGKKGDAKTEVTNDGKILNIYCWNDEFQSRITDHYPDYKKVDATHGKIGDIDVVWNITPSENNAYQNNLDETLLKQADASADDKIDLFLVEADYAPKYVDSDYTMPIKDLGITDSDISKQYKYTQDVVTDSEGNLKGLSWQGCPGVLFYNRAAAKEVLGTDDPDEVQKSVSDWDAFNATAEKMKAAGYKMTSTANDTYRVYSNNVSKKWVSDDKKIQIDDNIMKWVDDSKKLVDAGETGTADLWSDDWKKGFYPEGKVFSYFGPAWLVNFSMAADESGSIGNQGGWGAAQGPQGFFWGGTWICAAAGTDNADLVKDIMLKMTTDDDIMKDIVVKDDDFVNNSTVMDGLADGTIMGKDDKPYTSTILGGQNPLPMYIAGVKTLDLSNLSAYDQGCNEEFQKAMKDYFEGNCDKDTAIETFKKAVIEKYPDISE
Description: isothermal titration calorimetry. It counts as binding. Conditions: 20 mM HEPES, 100 mM NaCl pH 7.0, 25 °C.

`OC[C@H]1O[C@H](OC[C@H]2O[C@H](O[C@H]3[C@H](O)[C@@H](O)[C@@H](O[C@H]4[C@H](O)[C@@H](O)[C@@H](OC[C@H]5O[C@H](O[C@H]6[C@H](O)[C@@H](O)[C@@H](O[C@H]7[C@H](O)[C@@H](O)C(O)O[C@@H]7CO)O[C@@H]6CO)[C@H](O)[C@@H](O)[C@@H]5O)O[C@@H]4CO)O[C@@H]3CO)[C@H](O)[C@@H](O)[C@@H]2O)[C@H](O)[C@@H](O)[C@@H]1O` (stereo partly shown) [GMM]: in assay [1], the isothermal titration calorimetry result is “We obtained an isotherm with GMM, but these data could not be fit well enough”.
As to `OC[C@H]1O[C@H](OC[C@H]2O[C@H](O[C@H]3[C@H](O)[C@@H](O)[C@@H](O[C@H]4[C@H](O)[C@@H](O)C(O)O[C@@H]4CO)O[C@@H]3CO)[C@H](O)[C@@H](O)[C@@H]2O)[C@H](O)[C@@H](O)[C@@H]1O` (stereo partly shown) [GM], in assay [2] (read-out: EUR_01830 / Kd), the Kd was found to be 9080 ± 618 nM.
As to `OC[C@H]1OC(O)[C@H](O)[C@@H](O)[C@H]1O` (stereo partly shown) [Galactose], the Kd in assay [3] worked out at 415 ± 20.2 nM.
Same read-out and setting: the result for `OC[C@H]1OC(O)[C@H](O)[C@@H](O)[C@@H]1O` (stereo partly shown) [Glucose] reads 1900 ± 460 nM.
In the case of `OC[C@H]1O[C@H](O[C@H]2[C@H](O)[C@@H](O)[C@@H](O[C@H]3[C@H](O)[C@@H](O)[C@@H](O[C@H]4[C@H](O)[C@@H](O)[C@@H](O[C@H]5[C@H](O)[C@@H](O)[C@@H](O[C@H]6[C@H](O)[C@@H](O)[C@@H](O[C@H]7[C@H](O)[C@@H](O)C(O)O[C@@H]7CO)O[C@@H]6CO)O[C@@H]5CO)O[C@@H]4CO)O[C@@H]3CO)O[C@@H]2CO)[C@H](O)[C@@H](O)[C@@H]1O` (stereo partly shown) [Maltoheptaose], in assay [2] (read-out: EUR_01830 / Kd), the Kd stood at 288 ± 5.9 nM. The “thin layer chromatography of products” value in assay [4] was “can hydrolyze longer maltooligosaccharides such as maltohexaose and maltoheptaose”.
As to `OC[C@H]1O[C@H](O[C@H]2[C@H](O)[C@@H](O)[C@@H](O[C@H]3[C@H](O)[C@@H](O)[C@@H](O[C@H]4[C@H](O)[C@@H](O)[C@@H](O[C@H]5[C@H](O)[C@@H](O)[C@@H](O[C@H]6[C@H](O)[C@@H](O)C(O)O[C@@H]6CO)O[C@@H]5CO)O[C@@H]4CO)O[C@@H]3CO)O[C@@H]2CO)[C@H](O)[C@@H](O)[C@@H]1O` (stereo partly shown) [Maltohexaose], in assay [2] (read-out: EUR_01830 / Kd), the Kd came out at 160 ± 6 nM.
On the same count and under the same terms, as for `OC[C@H]1O[C@H](O[C@H]2[C@H](O)[C@@H](O)[C@@H](O[C@H]3[C@H](O)[C@@H](O)[C@@H](O[C@H]4[C@H](O)[C@@H](O)[C@@H](O[C@H]5[C@H](O)[C@@H](O)C(O)O[C@@H]5CO)O[C@@H]4CO)O[C@@H]3CO)O[C@@H]2CO)[C@H](O)[C@@H](O)[C@@H]1O` (stereo partly shown) [Maltopentaose], the figure is 194 ± 34.8 nM.
`OC[C@H]1O[C@H](O[C@H]2[C@H](O)[C@@H](O)C(O)O[C@@H]2CO)[C@H](O)[C@@H](O)[C@@H]1O` (stereo partly shown) [Maltose]: the Kd in assay [5] turned out to be 563 ± 66.4 nM.
Regarding `OC[C@H]1O[C@H](O[C@H]2[C@H](O)[C@@H](O)[C@@H](O[C@H]3[C@H](O)[C@@H](O)[C@@H](O[C@H]4[C@H](O)[C@@H](O)C(O)O[C@@H]4CO)O[C@@H]3CO)O[C@@H]2CO)[C@H](O)[C@@H](O)[C@@H]1O` (stereo partly shown) [Maltotetraose], the Kd in assay [2] (read-out: EUR_01830 / Kd) worked out at 112 ± 19.8 nM; in assay [5], 1670 ± 199 nM.
`OC[C@H]1O[C@H](O[C@H]2[C@H](O)[C@@H](O)[C@@H](O[C@H]3[C@H](O)[C@@H](O)C(O)O[C@@H]3CO)O[C@@H]2CO)[C@H](O)[C@@H](O)[C@@H]1O` (stereo partly shown) [Maltotriose]: the Kd turned out to be 355 ± 0.4 nM in assay [5] and 550 ± 14 nM in assay [6].
Turning to `OC[C@H]1O[C@@H](O[C@H]2[C@H](O)[C@@H](O)C(O)O[C@@H]2CO)[C@H](O)[C@@H](O)[C@@H]1O` (stereo partly shown) [cellobiose], in assay [7], the Kd was 542 nM.
On the same count and under the same terms, as for `OC[C@H]1O[C@@H](O[C@H]2[C@H](O)[C@@H](O)[C@H](O[C@H]3[C@H](O)[C@@H](O)[C@H](O[C@H]4[C@H](O)[C@@H](O)C(O)O[C@@H]4CO)O[C@@H]3CO)O[C@@H]2CO)[C@H](O)[C@@H](O)[C@@H]1O` (stereo partly shown) [cellotetraose], the figure is 3010 nM.
In the case of `OC[C@H]1O[C@@H]2O[C@H]3[C@H](O)[C@@H](O)[C@@H](O[C@H]4[C@H](O)[C@@H](O)[C@@H](O[C@H]5[C@H](O)[C@@H](O)[C@@H](O[C@H]6[C@H](O)[C@@H](O)[C@@H](O[C@H]7[C@H](O)[C@@H](O)[C@@H](O[C@H]1[C@H](O)[C@H]2O)O[C@@H]7CO)O[C@@H]6CO)O[C@@H]5CO)O[C@@H]4CO)O[C@@H]3CO` [α-cyclodextrin], the Kd in assay [2] is 39 900 ± 2 430 nM.
